Experimental data gathered from unrelated publications.
Each line is one published result; the experiments were not run side by side. ≈ marks a conversion by molar mass, not a printed value.

O=C(CCCCCCSc1ccc2ccccc2c1)NO  viability (OCI-Ly1; cell growth or viability, ATP luminescence; 1 µM, 5 days): 154%
CCCCCCCCCCCCCCCCCCOc1ccccc1CC(=O)OCC[N+]1(C)CCCC1  inhibition (HOP-92; cell growth or viability, SRB; 10 µM): 67.3%
O=C(/C=C/c1cccc(C(=O)NO)c1)NO  viability (OCI-Ly1; cell growth or viability, ATP luminescence; 1 µM, 5 days): 72.5%
CCCCCCCCCCCCCCCCCCOc1ccc(CC(=O)OCC[N+](CC)(CC)CC)cc1  inhibition (HOP-92; cell growth or viability, SRB; 10 µM): 13.3%
O=C(NCCN1CCCC1)c1ccc(-c2nc3ccc4[nH]ncc4c3c3c2CCCC3)cc1  GI50 (K562; cell growth or viability, resazurin; 72 h): 2700 nM
Cc1ccc2[nH]nc(-c3nnc(Nc4ccc([N+](=O)[O-])cc4)s3)c2c1  MIC (Staphylococcus epidermidis; microbial growth; ATCC12228): 135 µg/mL (≈ 382 µM)
CC(=O)NC[C@H]1CN(c2ccc(N3CCOCC3)c(F)c2)C(=O)O1  MIC90 (Staphylococcus epidermidis; microbial growth; clinical isolate): 2 µg/mL (≈ 5.93 µM)
Cc1ccc2[nH]nc(-c3nnc(Nc4ccc(F)cc4)s3)c2c1  MIC (Staphylococcus epidermidis; microbial growth; ATCC12228): 123 µg/mL (≈ 377 µM)
CN[C@H](CC(C)C)C(=O)N[C@H]1C(=O)N[C@@H](CC(N)=O)C(=O)N[C@H]2C(=O)N[C@H]3C(=O)N[C@H](C(=O)N[C@H](C(=O)O)c4cc(O)cc(O)c4-c4cc3ccc4O)[C@H](O)c3ccc(c(Cl)c3)Oc3cc2cc(c3O[C@@H]2O[C@H](CO)[C@@H](O)[C@H](O)[C@H]2O[C@H]2C[C@](C)(N)[C@H](O)[C@H](C)O2)Oc2ccc(cc2Cl)[C@H]1O  MIC90 (Staphylococcus epidermidis; microbial growth, broth dilution; clinical isolate): 2 µg/mL (≈ 1.38 µM)
O=C(NCCN1CCCCC1)c1ccc(-c2nc3ccc4[nH]ncc4c3c3c2CCCC3)cc1  GI50 (K562; cell growth or viability, resazurin; 72 h): 7500 nM
CC[C@H]1OC(=O)[C@H](C)[C@@H](O[C@H]2C[C@@](C)(OC)[C@@H](O)[C@H](C)O2)[C@H](C)[C@@H](O[C@@H]2O[C@H](C)C[C@H](N(C)C)[C@H]2O)[C@](C)(O)C[C@@H](C)CN(C)[C@H](C)[C@@H](O)[C@]1(C)O  MIC (Staphylococcus epidermidis; microbial growth; ATCC12228): < 98 µg/mL
CCCCCCCCCCCCCCCCCCOc1ccc(CC(=O)OCCC[N+](C)(C)C)cc1  inhibition (HOP-92; cell growth or viability, SRB; 10 µM): 22.1%
O=C(Nc1cccc(Br)c1)c1cccc(S(=O)(=O)N2CCCCCC2)c1  viability (OCI-Ly1; cell growth or viability, ATP luminescence; 0.5 µM, 5 days): 157%
COc1c(N2C[C@@H]3CCCN[C@@H]3C2)c(F)cc2c(=O)c(C(=O)O)cn(C3CC3)c12  MIC90 (Staphylococcus epidermidis; microbial growth, broth dilution; clinical isolate): 2 µg/mL (≈ 4.98 µM)
O=C(Nc1nccs1)c1ccc(-c2nc3ccc4[nH]ncc4c3c3c2CCCC3)cc1  GI50 (K562; cell growth or viability, resazurin; 72 h): > 10000 nM
O=C(Nc1ccc(Cl)cc1)C1CCCN(C(=O)c2cc(C(F)(F)F)cc(C(F)(F)F)c2)C1 (racemic)  viability (OCI-Ly1; cell growth or viability, ATP luminescence; 0.5 µM, 5 days): 137%
Cc1ccc2[nH]nc(-c3nnc(Nc4cc(Cl)cc(Br)c4)s3)c2c1  MIC (Staphylococcus epidermidis; microbial growth; ATCC12228): 210 µg/mL (≈ 498 µM)
CCCCCCCCCCCCCCCCCCOCC(COP(=O)([O-])OCC[N+](C)(C)C)OC (centres unmarked)  inhibition (HOP-92; cell growth or viability, SRB; 10 µM): 40.1%
Cc1ccc2[nH]nc(-c3nnc(Nc4ccc(C(F)(F)F)cc4)s3)c2c1  MIC (Staphylococcus epidermidis; microbial growth; ATCC12228): 123 µg/mL (≈ 327 µM)
O=C(NC1CCCCC1)c1ccc(-c2nc3ccc4[nH]ncc4c3c3c2CCCC3)cc1  GI50 (K562; cell growth or viability, resazurin; 72 h): > 10000 nM
O=C(NO)c1ccc(CC(=O)N(CCO)c2ccccc2)cc1  viability (OCI-Ly1; cell growth or viability, ATP luminescence; 0.5 µM, 5 days): 93.8%
CCCCCCCCCCCCCCCCCCOc1ccccc1CC(=O)OCCC[N+](C)(C)C  inhibition (HOP-92; cell growth or viability, SRB; 10 µM): 60.4%
CC1(C)S[C@@H]2[C@H](NC(=O)[C@H](N)c3ccccc3)C(=O)N2[C@H]1C(=O)O  MIC90 (Staphylococcus epidermidis; microbial growth; MRSE; clinical isolate): > 128 µg/mL
CN(C)CCN(C)C(=O)c1ccc(-c2nc3ccc4[nH]ncc4c3c3c2CCCCC3)nc1  GI50 (K562; cell growth or viability, resazurin; 72 h): > 10000 nM
Cc1cc(Nc2nnc(-c3n[nH]c4ccc(C)cc34)s2)cc([N+](=O)[O-])c1  MIC (Staphylococcus epidermidis; microbial growth; ATCC12228): 208 µg/mL (≈ 568 µM)
CN(C)CCNC(=O)c1ccc(-c2nc3ccc4[nH]ncc4c3c3c2CCCC3)s1  GI50 (K562; cell growth or viability, resazurin; 72 h): 805 nM
O=C(CCCCCCC(=O)Nc1ccccc1)NO  viability (OCI-Ly1; cell growth or viability, ATP luminescence; 1 µM, 5 days): 50.5%
CC[C@H]1OC(=O)[C@H](C)[C@@H](O[C@H]2C[C@@](C)(OC)[C@@H](O)[C@H](C)O2)[C@H](C)[C@@H](O[C@@H]2O[C@H](C)C[C@H](N(C)C)[C@H]2O)[C@](C)(O)C[C@@H](C)/C(=N\OCOCCOC)[C@H](C)[C@@H](O)[C@]1(C)O  MIC90 (Staphylococcus epidermidis; microbial growth; clinical isolate): 64 µg/mL (≈ 76.5 µM)
CCCCCCCCCCCCCCCCCCOc1cccc(CC(=O)OCC[N+]2(C)CCCC2)c1  inhibition (HOP-92; cell growth or viability, SRB; 10 µM): 30%
CCc1nc(C(N)=O)c(Nc2ccc(N3CCC(N4CCN(C)CC4)CC3)c(OC)c2)nc1NC1CCOCC1  GI50 (K562; cell growth or viability, resazurin; 72 h): 2300 nM
CCCCCCCCCCCCCCCCCCOc1cccc(CC(=O)OCC[N+](CC)(CC)CC)c1  inhibition (HOP-92; cell growth or viability, SRB; 10 µM): 47.7%
C=C[C@]1(C)C[C@@H](OC(=O)CS[C@@H]2C[C@H]3CC[C@@H](C2)N3C)[C@]2(C)[C@H](C)CC[C@]3(CCC(=O)[C@H]32)[C@@H](C)[C@@H]1O  MIC50 (Staphylococcus epidermidis; microbial growth; clinical isolate): 0.0312 µg/mL (≈ 0.0604 µM)
Cc1n[nH]c2ccc3nc(-c4ccc(C(=O)NCCN(C)C)cc4)c4c(c3c12)CCCCC4  GI50 (K562; cell growth or viability, resazurin; 72 h): 2900 nM
CCCCCCCCCCCCCCCCCCOc1cccc(CC(=O)OCC[N+]2(C)CCOCC2)c1  inhibition (HOP-62; cell growth or viability, SRB; 10 µM): 9.38%
CC(=O)OC[C@H]1O[C@@H](n2cnc(N)nc2=O)[C@H](OC(C)=O)[C@@H]1OC(C)=O  viability (OCI-Ly1; cell growth or viability, ATP luminescence; 0.1 µM, 5 days): 177%
